Test results published in ChEMBL document CHEMBL4480447, “Acrotrione: An Oxidized Xanthene from the Roots of Acronychia pubescens” (J Nat Prod, 2019).
pIC50: −log10 of the molar value.

Assays:
[1] = test system: Plasmodium falciparum; experiment: Antiplasmodial activity against drug-sensitive Plasmodium falciparum 3D7 ring stage forms assessed as inhibition of parasite growth after 72 hrs by DAPI staining-based confocal microscopic analysis; format: functional, organism-based; settings: 3D7, 72 h
[2] = Cytotoxicity against HEK293 cells assessed as growth inhibition after 72 hrs by resazurin dye-based fluorescence assay relative to control; format: cell-based; parameters: concentration or dose not given beside the values; settings: human, read-out: GI
How it was run: (§1)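 HEK293 cells kept in DMEM with 10% FBS. Exposed to compound for 72 h at 37 °C, 5% CO2; 16-point dose-response, 40 μM to 0.4 nM final, three concentrations per log, from 10 mM DMSO stocks. Medium then replaced with 44 μM resazurin; fluorescence read after 5−6 h (ex/em 530/595 nm). Data normalized to puromycin (5 μM) and 0.4% DMSO controls; IC50 from four-parameter logistic fit.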

[3] = test system: Plasmodium falciparum; experiment: Antiplasmodial activity against drug-resistant Plasmodium falciparum Dd2 ring stage forms assessed as inhibition of parasite growth at 40 uM after 72 hrs by DAPI staining-based confocal microscopic analysis; format: functional; settings: Dd2, 72 h, read-out: GI
How it was run: (§2)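 Compounds from 10 mM DMSO stocks, 16-point dose-response, 40 μM to 0.4 nM final. Incubation 72 h at 37 °C, 90% N2/5% CO2/5% O2. DAPI stain, confocal imaging. Percent inhibition normalized to puromycin 5 μM and 0.4% DMSO controls; IC50 by four-parameter logistic fit.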

[4] = test system: Plasmodium falciparum; experiment: Antiplasmodial activity against drug-sensitive Plasmodium falciparum 3D7 ring stage forms assessed as inhibition of parasite growth at 40 uM after 72 hrs by DAPI staining-based confocal microscopic analysis; format: functional; settings: 3D7, 72 h, read-out: GI
How it was run: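 Exposed to compound for 72 h at 37 °C under 90% N2/5% CO2/5% O2. DAPI staining followed by confocal imaging. Percent inhibition normalized to puromycin (5 μM) and 0.4% DMSO controls.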

[5] = test system: Plasmodium falciparum; experiment: Antiplasmodial activity against drug-resistant Plasmodium falciparum Dd2 ring stage forms assessed as inhibition of parasite growth after 72 hrs by DAPI staining-based confocal microscopic analysis; format: functional, organism-based; settings: Dd2, 72 h; how it was run: as §2
[6] = Selectivity ratio of IC50 for Plasmodium falciparum Dd2 ring stage forms to IC50 for Plasmodium falciparum 3D7 ring stage forms; format: functional
How it was run: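 Sixteen-point dose-response, 40 μM to 0.4 nM final. Fit is four-parameter logistic on percent inhibition normalized to puromycin (5 μM) and 0.4% DMSO. Ratio is Dd2 IC50 over 3D7 IC50.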

[7] = Selectivity index, ratio of IC50 for HEK293 cells to IC50 for drug-sensitive Plasmodium falciparum 3D7 ring stage forms; format: toxicity; settings: human; read-out: Ratio IC50
[8] = test system: HEK293; experiment: Cytotoxicity against HEK293 cells after 72 hrs by resazurin dye-based fluorescence assay; format: cell-based; settings: Homo sapiens, HEK293, 72 h; how it was run: as §1

Structure (SMILES)	pIC50 [1]	inhibition at 72 h [2] [%]	inhibition of growth at 40 µM [3] [%]	inhibition of growth at 40 µM [4] [%]	pIC50 [5]	Ratio IC50 [6]	selectivity ratio [7]	pIC50 [8]
CCc1nc(N)nc(N)c1-c1ccc(Cl)cc1 [PYRIMETHAMINE]	8.11	52						
COc1c(CC=C(C)C)c(O)c(C=O)c(O)c1C(C)=O [ACRONYCULATIN A]		7.4	19.8	37.5				
C[C@H]1[C@H](OC(=O)CCC(=O)O)O[C@@H]2O[C@@]3(C)CC[C@H]4[C@H](C)CC[C@@H]1[C@@]24OO3 [ARTESUNATE]		62.5			8.48			
COc1ccc(C[C@H](N)C(=O)N[C@H]2[C@@H](O)[C@H](n3cnc4c(N(C)C)ncnc43)O[C@@H]2CO)cc1 [PUROMYCIN]	7.15				7.13	1.1	9.9	6.16
C[C@H]1[C@@H](O)O[C@@H]2O[C@@]3(C)CC[C@H]4[C@H](C)CC[C@@H]1[C@@]24OO3 [ARTENIMOL]		41.1				1.8		
COc1c(CC=C(C)C)c(O)cc(O)c1C(C)=O	5.74	79.1			5.51	1.7		
COc1c(CC=C(C)C)c2c(c(O)c1C(C)=O)[C@H](CC(C)C)[C@H]1C(=O)C(C(C)=O)=C3O[C@@H](C(C)(C)O)C[C@@]3(O)[C@@]1(O)O2	5.57	80.7			5.33	1.7		
CCN(CC)CCCC(C)Nc1ccnc2cc(Cl)ccc12 (stereo not drawn) [CHLOROQUINE]		53.2						
COc1ccc2nc3cc(Cl)ccc3c(Nc3cc(CN4CCCC4)c(O)c(CN4CCCC4)c3)c2n1 [PYRONARIDINE]	8.09				7.96	1.3	246	5.70
